Measured values taken from ChEMBL document CHEMBL1138513, “Glucose promoiety enables glucose transporter mediated brain uptake of ketoprofen and indomethacin prodrugs in rats” (J Med Chem, 2009).

How the values were obtained:
[1] = biological target: T1, Solute carrier family 2, facilitated glucose transporter member 1 (Rattus norvegicus) (UniProt P11167); experiment: Inhibition of GluT1-mediated [14C]D-glucose uptake in Wistar rat brain at 20 mM by perfusion technique
T1 sequence (whole entry): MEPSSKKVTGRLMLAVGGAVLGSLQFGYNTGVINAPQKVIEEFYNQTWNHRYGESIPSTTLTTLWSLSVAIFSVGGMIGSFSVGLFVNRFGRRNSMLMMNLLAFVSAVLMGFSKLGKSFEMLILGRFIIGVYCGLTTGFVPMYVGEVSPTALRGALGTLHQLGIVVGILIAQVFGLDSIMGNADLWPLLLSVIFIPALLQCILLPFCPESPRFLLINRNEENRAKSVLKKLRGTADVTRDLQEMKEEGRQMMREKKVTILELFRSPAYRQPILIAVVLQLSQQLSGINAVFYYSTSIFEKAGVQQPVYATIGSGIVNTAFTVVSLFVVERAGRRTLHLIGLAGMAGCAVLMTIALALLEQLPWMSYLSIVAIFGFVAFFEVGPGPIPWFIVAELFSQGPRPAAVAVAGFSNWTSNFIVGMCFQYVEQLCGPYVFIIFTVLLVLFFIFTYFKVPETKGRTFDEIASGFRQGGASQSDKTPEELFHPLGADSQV

[2] = Chemical stability in aqueous phosphate buffer at pH 7.4 assessed as half life by HPLC; assay type: physicochemical
Method in brief: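 Prodrug dissolved in preheated 0.16 M phosphate buffer, pH 7.4, ionic strength 0.5, held at 37 °C in a water bath. Samples taken at intervals and remaining prodrug measured by HPLC. Pseudo-first-order t1/2 taken from the slope of log remaining prodrug versus time; mean ± sd, n = 2.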

Brain [3] = experiment: Drug uptake in Wistar rat brain at 3500 uM by perfusion technique; assay type: ADME, tissue-based; conditions: in vivo
Method in brief: (§1)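 In situ brain perfusion via the right common carotid artery in adult male Wistar rats (200-230 g) under ketamine/xylazine ip. Prodrug in perfusion medium with 1% DMSO, pH 7.4, perfused 60 s at 37 °C, then washed with cold (5 °C) prodrug-free medium for 30 s. Brain hemisphere analysed by HPLC; uptake in pmol/mg/min, mean ± sd, n = 3.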

[4] = (§2) Metabolic stability in rat brain homogenate assessed as half life by HPLC; assay type: ADME, tissue-based
Method in brief: (§3)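 Prodrug incubated at 37 °C in rat brain homogenate diluted to 20% (v/v), or in liver homogenate diluted to 50% (v/v), in isotonic 0.16 M phosphate buffer, pH 7.4. Aliquots quenched with acetonitrile and centrifuged; remaining prodrug and released parent drug measured by HPLC. Pseudo-first-order t1/2 reported; mean ± sd, n = 3.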

[5] = biological target: T1, Solute carrier family 2, facilitated glucose transporter member 1 (Rattus norvegicus); experiment: Inhibition of GluT1-mediated [14C]D-glucose uptake in Wistar rat brain at 80 uM by perfusion technique
[6] = biological target: T1, Solute carrier family 2, facilitated glucose transporter member 1 (Rattus norvegicus); experiment: Inhibition of GluT1-mediated [14C]D-glucose uptake in Wistar rat brain at 80 uM after 30 seconds perfusion measured after drug washout from brain capillary 30 seconds before [14C]D-glucose challenge
Method in brief: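 Reversibility test in male Wistar rats. Brain perfused first with prodrug at 80 µM for 30 s, then with prodrug-free medium for 30 s to wash the capillaries, then with 0.2 µCi/mL [14C]D-glucose for 30 s. PA product of [14C]D-glucose then determined.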

Brain [7] = experiment: Drug uptake in Wistar rat brain at 150 uM by perfusion technique in presence of D-glucose; assay type: ADME, tissue-based; conditions: in vivo
Method in brief: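 Male Wistar rats, in situ carotid brain perfusion. Prodrug at 150 µM given for 60 s at 37 °C in perfusion medium (1% DMSO, pH 7.4) with 50 mM D-glucose added, followed by a 30 s cold prodrug-free wash. Brain prodrug measured by HPLC; uptake in pmol/mg/min, mean ± sd, n = 3.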

Brain [8] = experiment: Drug uptake in Wistar rat brain at 150 uM by perfusion technique […]; assay type: ADME, tissue-based; conditions: in vivo
Method in brief: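 Carrier-mediated uptake blocked nonspecifically by cold in male Wistar rats. Capillaries first washed 30 s with 5 °C prodrug-free medium, then perfused 60 s with 5 °C prodrug solution at 150 µM, then washed again with cold medium. Brain prodrug measured by HPLC; mean ± sd, n = 3.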

Brain [9] = experiment: Drug uptake in Wistar rat brain at 15000 uM by perfusion technique; assay type: ADME, tissue-based; conditions: in vivo; method in brief: as §1
Brain [10] = experiment: Drug uptake in Wistar rat brain at 150 uM by perfusion technique; assay type: ADME, tissue-based; conditions: in vivo; method in brief: as §1
[11] = biological target: T1, Solute carrier family 2, facilitated glucose transporter member 1 (Rattus norvegicus); experiment: (§4) Inhibition of GluT1-mediated [14C]D-glucose uptake in Wistar rat brain by perfusion technique
Method in brief: (§5)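 Rat brain PA product of 0.2 µCi/mL [14C]D-glucose measured by in situ perfusion with prodrug co-perfused at concentrations from 0.1 to 1000 µM or 0.01 to 80 µM. IC50 obtained by nonlinear regression; mean ± sd, n = 2.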

[12] = biological target: T2, Solute carrier family 2, facilitated glucose transporter member 1 (Rattus norvegicus, UniProt P11167); experiment: as §4; method in brief: as §5
T2 sequence (P11167 whole entry): T1 sequence (whole entry)

[13] = Metabolic stability in rat liver homogenate assessed as half life by HPLC; assay type: ADME, tissue-based; method in brief: as §3
Brain [14] = experiment: Drug uptake in Wistar rat brain at 450 uM by perfusion technique; assay type: ADME, tissue-based; conditions: in vivo; method in brief: as §1
Brain [15] = experiment: Drug uptake in Wistar rat brain at 1000 uM by perfusion technique; assay type: ADME, tissue-based; conditions: in vivo; method in brief: as §1
Brain [16] = experiment: as §2; assay type: ADME, tissue-based; method in brief: as §3

Row | Compound | half-life [2] | inhibition [5] | PA [6] | Drug uptake (Brain [7]) | Drug uptake (Brain [8]) | Drug uptake (Brain [10]) | Activity [11] | IC50 [12] | Activity (Brain [16]) | further results
1 | OC[C@H]1OC(O)[C@H](O)[C@@H](O)[C@@H]1O (some centres not stated) | – | – | – | – | – | – | – | – | – | inhibition [1]: 73.8%
2 | CC(C(=O)OC[C@H]1O[C@@H](O)[C@H](O)[C@@H](O)[C@@H]1O)c1cccc(C(=O)c2ccccc2)c1 (some centres not stated) | 88.5 h | 75.5% | 0.0033 mL/s/g | 0.513 pmol/mg/min | 0.515 pmol/mg/min | 1.33 pmol/mg/min | Dose-dependent effect | 32.9 µM | – | Drug uptake (Brain [3]): 20.77 pmol/mg/min; half-life [4]: 0.725 h; Drug uptake (Brain [9]): 93.21 pmol/mg/min; half-life [13]: 8.6 min; Drug uptake (Brain [14]): 3.55 pmol/mg/min; Drug uptake (Brain [15]): 7.78 pmol/mg/min
3 | COc1ccc2c(c1)c(CC(=O)OCC(=O)OC[C@H]1O[C@@H](O)[C@H](O)[C@@H](O)[C@@H]1O)c(C)n2C(=O)c1ccc(Cl)cc1 | 3 h | – | – | – | – | – | – | – | Unstable | –

More lines, main results first:

Row | half-life [2] | inhibition [5] | PA [6] | Drug uptake (Brain [7]) | Drug uptake (Brain [8]) | Drug uptake (Brain [10]) | Activity [11] | IC50 [12] | Activity (Brain [16]) | Compound | further results
4 | 40.5 h | 96.7% | 0.0032 mL/s/g | 1.806 pmol/mg/min | 0.599 pmol/mg/min | 1.993 pmol/mg/min | Dose-dependent effect | 0.71 µM | – | COc1ccc2c(c1)c(CC(=O)OC[C@H]1O[C@@H](O)[C@H](O)[C@@H](O)[C@@H]1O)c(C)n2C(=O)c1ccc(Cl)cc1 | –
5 | 9.5 h | – | – | – | – | – | – | – | Unstable | COc1ccc2c(c1)c(CC(=O)OC(C)C(=O)OC[C@H]1O[C@@H](O)[C@H](O)[C@@H](O)[C@@H]1O)c(C)n2C(=O)c1ccc(Cl)cc1 (some centres not stated) | –
